According to ChEMBL document CHEMBL4689842, “EUbOPEN Chemogenomics Library wave 1” (2021):

Test system: U2OS
Assay: Multiplex assay against U2OS
Type: toxicity, cell-based
Settings: human
In short: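 Values for tubulin, mitochondrial-mass and membrane-permeability phenotypes are per cents of cells with healthy nuclei. These cells were identified by CellPathfinder machine-learning gating of live cells that had been stained at seeding with Hoechst33342, BioTracker Green Microtubule Cytoskeleton Dye, MitoTracker Red and Annexin V Alexa Fluor 680 and imaged on a CQ1 microscope at 37°C and 5% CO2 after compound addition. The gating first set Hoechst high-intensity objects apart from normal cells, then split normal cells into healthy, pyknosed or fragmented nuclei, and pyknosed cells into mitotic or apoptotic.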

[1] = 12 h, 1 µM, compound concentration 1 uM, replicate 1
[2] = 12 h, 1 µM, compound concentration 1 uM, replicate 2
[3] = 12 h, 10 µM, compound concentration 10 uM, replicate 1
[4] = 12 h, 10 µM, compound concentration 10 uM, replicate 2
[5] = 24 h, 1 µM, compound concentration 1 uM, replicate 1
[6] = 24 h, 1 µM, compound concentration 1 uM, replicate 2
[7] = 24 h, 10 µM, compound concentration 10 uM, replicate 1
[8] = 24 h, 10 µM, compound concentration 10 uM, replicate 2
[9] = 48 h, 1 µM, compound concentration 1 uM, replicate 1
[10] = 48 h, 1 µM, compound concentration 1 uM, replicate 2
[11] = 48 h, 10 µM, compound concentration 10 uM, replicate 1
[12] = 48 h, 10 µM, compound concentration 10 uM, replicate 2

COc1cc(N2CCN(C)CC2)ccc1Nc1ncc2c(n1)N(C)c1ccccc1C(=O)N2C
Population Apoptotic (%) [1]: 33%
Population Fragmented Nuclei (%) [1]: 12%
Population Healthy Nuclei (%) [1]: 72%
Population Hoechst High Intensity Objects (%) [1]: 6%
Population Membrane Permeable-Phenotype (%) [1]: 6%
Population Mitochondria Different-Phenotype (%) [1]: 25%
Population Mitotic Cells (%) [1]: 66%
Population Normal (%) [1]: 93%
Population Pyknosed Nuclei (%) [1]: 14%
Population Tubulin-Different-Phenotype (%) [1]: 17%
Total Cell Count [1]: 199
Population Apoptotic (%) [2]: 40%
Population Fragmented Nuclei (%) [2]: 5%
Population Healthy Nuclei (%) [2]: 82%
Population Hoechst High Intensity Objects (%) [2]: 4%
Population Membrane Permeable-Phenotype (%) [2]: 9%
Population Mitochondria Different-Phenotype (%) [2]: 21%
Population Mitotic Cells (%) [2]: 60%
Population Normal (%) [2]: 95%
Population Pyknosed Nuclei (%) [2]: 12%
Population Tubulin-Different-Phenotype (%) [2]: 15%
Total Cell Count [2]: 104
Population Apoptotic (%) [3]: 60%
Population Fragmented Nuclei (%) [3]: 11%
Population Healthy Nuclei (%) [3]: 66%
Population Hoechst High Intensity Objects (%) [3]: 7%
Population Membrane Permeable-Phenotype (%) [3]: 22%
Population Mitochondria Different-Phenotype (%) [3]: 96%
Population Mitotic Cells (%) [3]: 39%
Population Normal (%) [3]: 92%
Population Pyknosed Nuclei (%) [3]: 21%
Population Tubulin-Different-Phenotype (%) [3]: 99%
Total Cell Count [3]: 177
Population Apoptotic (%) [4]: 66%
Population Fragmented Nuclei (%) [4]: 15%
Population Healthy Nuclei (%) [4]: 61%
Population Hoechst High Intensity Objects (%) [4]: 5%
Population Membrane Permeable-Phenotype (%) [4]: 21%
Population Mitotic Cells (%) [4]: 33%
Population Normal (%) [4]: 94%
Population Pyknosed Nuclei (%) [4]: 23%
Population Tubulin-Different-Phenotype (%) [4]: 100%
Total Cell Count [4]: 42
Population Apoptotic (%) [5]: 29%
Population Fragmented Nuclei (%) [5]: 11%
Population Hoechst High Intensity Objects (%) [5]: 5%
Population Membrane Permeable-Phenotype (%) [5]: 3%
Population Mitochondria Different-Phenotype (%) [5]: 8%
Population Mitotic Cells (%) [5]: 70%
Population Normal (%) [5]: 94%
Population Pyknosed Nuclei (%) [5]: 12%
Population Tubulin-Different-Phenotype (%) [5]: 8%
Total Cell Count [5]: 187
Population Apoptotic (%) [6]: 50%
Population Fragmented Nuclei (%) [6]: 9%
Population Healthy Nuclei (%) [6]: 75%
Population Hoechst High Intensity Objects (%) [6]: 6%
Population Membrane Permeable-Phenotype (%) [6]: 6%
Population Mitochondria Different-Phenotype (%) [6]: 12%
Population Mitotic Cells (%) [6]: 50%
Population Normal (%) [6]: 93%
Population Pyknosed Nuclei (%) [6]: 14%
Population Tubulin-Different-Phenotype (%) [6]: 6%
Total Cell Count [6]: 101
Population Apoptotic (%) [7]: 69%
Population Fragmented Nuclei (%) [7]: 18%
Population Healthy Nuclei (%) [7]: 50%
Population Hoechst High Intensity Objects (%) [7]: 7%
Population Membrane Permeable-Phenotype (%) [7]: 19%
Population Mitochondria Different-Phenotype (%) [7]: 94%
Population Mitotic Cells (%) [7]: 30%
Population Normal (%) [7]: 92%
Population Pyknosed Nuclei (%) [7]: 30%
Population Tubulin-Different-Phenotype (%) [7]: 97%
Total Cell Count [7]: 204
Population Apoptotic (%) [8]: 76%
Population Fragmented Nuclei (%) [8]: 11%
Population Healthy Nuclei (%) [8]: 63%
Population Hoechst High Intensity Objects (%) [8]: 8%
Population Membrane Permeable-Phenotype (%) [8]: 30%
Population Mitochondria Different-Phenotype (%) [8]: 93%
Population Mitotic Cells (%) [8]: 23%
Population Normal (%) [8]: 91%
Population Pyknosed Nuclei (%) [8]: 25%
Population Tubulin-Different-Phenotype (%) [8]: 66%
Total Cell Count [8]: 44
Population Apoptotic (%) [9]: 42%
Population Fragmented Nuclei (%) [9]: 7%
Population Healthy Nuclei (%) [9]: 77%
Population Membrane Permeable-Phenotype (%) [9]: 4%
Population Mitochondria Different-Phenotype (%) [9]: 5%
Population Mitotic Cells (%) [9]: 57%
Population Pyknosed Nuclei (%) [9]: 14%
Population Tubulin-Different-Phenotype (%) [9]: 8%
Total Cell Count [9]: 182
Population Apoptotic (%) [10]: 60%
Population Fragmented Nuclei (%) [10]: 5%
Population Healthy Nuclei (%) [10]: 76%
Population Hoechst High Intensity Objects (%) [10]: 3%
Population Membrane Permeable-Phenotype (%) [10]: 9%
Population Mitochondria Different-Phenotype (%) [10]: 16%
Population Mitotic Cells (%) [10]: 40%
Population Normal (%) [10]: 96%
Population Pyknosed Nuclei (%) [10]: 18%
Population Tubulin-Different-Phenotype (%) [10]: 11%
Total Cell Count [10]: 88
Population Apoptotic (%) [11]: 84%
Population Fragmented Nuclei (%) [11]: 21%
Population Healthy Nuclei (%) [11]: 42%
Population Hoechst High Intensity Objects (%) [11]: 7%
Population Membrane Permeable-Phenotype (%) [11]: 18%
Population Mitotic Cells (%) [11]: 15%
Population Normal (%) [11]: 92%
Population Pyknosed Nuclei (%) [11]: 35%
Population Tubulin-Different-Phenotype (%) [11]: 82%
Total Cell Count [11]: 297
Population Apoptotic (%) [12]: 63%
Population Fragmented Nuclei (%) [12]: 11%
Population Healthy Nuclei (%) [12]: 46%
Population Hoechst High Intensity Objects (%) [12]: 19%
Population Membrane Permeable-Phenotype (%) [12]: 33%
Population Mitochondria Different-Phenotype (%) [12]: 90%
Population Mitotic Cells (%) [12]: 36%
Population Normal (%) [12]: 80%
Population Pyknosed Nuclei (%) [12]: 42%
Population Tubulin-Different-Phenotype (%) [12]: 61%
Total Cell Count [12]: 57

Cc1ccc2nc(NCCN)c3ncc(C)n3c2c1.O=C(O)C(F)(F)F.O=C(O)C(F)(F)F
Population Apoptotic (%) [1]: 29%
Population Fragmented Nuclei (%) [1]: 6%
Population Healthy Nuclei (%) [1]: 83%
Population Hoechst High Intensity Objects (%) [1]: 1%
Population Membrane Permeable-Phenotype (%) [1]: 6%
Population Mitochondria Different-Phenotype (%) [1]: 17%
Population Mitotic Cells (%) [1]: 70%
Population Normal (%) [1]: 98%
Population Pyknosed Nuclei (%) [1]: 10%
Population Tubulin-Different-Phenotype (%) [1]: 27%
Total Cell Count [1]: 235
Population Apoptotic (%) [2]: 4%
Population Fragmented Nuclei (%) [2]: 8%
Population Healthy Nuclei (%) [2]: 75%
Population Hoechst High Intensity Objects (%) [2]: 13%
Population Mitotic Cells (%) [2]: 95%
Population Normal (%) [2]: 86%
Population Pyknosed Nuclei (%) [2]: 16%
Population Tubulin-Different-Phenotype (%) [2]: 17%
Total Cell Count [2]: 151
Population Apoptotic (%) [3]: 28%
Population Fragmented Nuclei (%) [3]: 17%
Population Healthy Nuclei (%) [3]: 65%
Population Hoechst High Intensity Objects (%) [3]: 8%
Population Membrane Permeable-Phenotype (%) [3]: 17%
Population Mitochondria Different-Phenotype (%) [3]: 11%
Population Mitotic Cells (%) [3]: 71%
Population Normal (%) [3]: 91%
Population Pyknosed Nuclei (%) [3]: 17%
Population Tubulin-Different-Phenotype (%) [3]: 17%
Total Cell Count [3]: 132
Population Apoptotic (%) [4]: 50%
Population Fragmented Nuclei (%) [4]: 27%
Population Healthy Nuclei (%) [4]: 53%
Population Hoechst High Intensity Objects (%) [4]: 12%
Population Membrane Permeable-Phenotype (%) [4]: 15%
Population Mitochondria Different-Phenotype (%) [4]: 13%
Population Mitotic Cells (%) [4]: 50%
Population Normal (%) [4]: 87%
Population Pyknosed Nuclei (%) [4]: 18%
Population Tubulin-Different-Phenotype (%) [4]: 22%
Total Cell Count [4]: 123
Population Apoptotic (%) [5]: 33%
Population Fragmented Nuclei (%) [5]: 2%
Population Healthy Nuclei (%) [5]: 93%
Population Hoechst High Intensity Objects (%) [5]: 1%
Population Membrane Permeable-Phenotype (%) [5]: 7%
Population Mitochondria Different-Phenotype (%) [5]: 19%
Population Mitotic Cells (%) [5]: 66%
Population Normal (%) [5]: 98%
Population Pyknosed Nuclei (%) [5]: 3%
Population Tubulin-Different-Phenotype (%) [5]: 31%
Total Cell Count [5]: 309
Population Apoptotic (%) [6]: 18%
Population Fragmented Nuclei (%) [6]: 6%
Population Healthy Nuclei (%) [6]: 84%
Population Hoechst High Intensity Objects (%) [6]: 8%
Population Mitochondria Different-Phenotype (%) [6]: 32%
Population Mitotic Cells (%) [6]: 81%
Population Normal (%) [6]: 91%
Population Pyknosed Nuclei (%) [6]: 9%
Population Tubulin-Different-Phenotype (%) [6]: 20%
Total Cell Count [6]: 192
Population Apoptotic (%) [7]: 76%
Population Fragmented Nuclei (%) [7]: 27%
Population Healthy Nuclei (%) [7]: 30%
Population Hoechst High Intensity Objects (%) [7]: 8%
Population Membrane Permeable-Phenotype (%) [7]: 32%
Population Mitochondria Different-Phenotype (%) [7]: 26%
Population Mitotic Cells (%) [7]: 23%
Population Normal (%) [7]: 91%
Population Pyknosed Nuclei (%) [7]: 41%
Population Tubulin-Different-Phenotype (%) [7]: 32%
Total Cell Count [7]: 123
Population Apoptotic (%) [8]: 61%
Population Fragmented Nuclei (%) [8]: 29%
Population Healthy Nuclei (%) [8]: 36%
Population Hoechst High Intensity Objects (%) [8]: 14%
Population Membrane Permeable-Phenotype (%) [8]: 24%
Population Mitochondria Different-Phenotype (%) [8]: 42%
Population Mitotic Cells (%) [8]: 38%
Population Normal (%) [8]: 85%
Population Pyknosed Nuclei (%) [8]: 34%
Population Tubulin-Different-Phenotype (%) [8]: 30%
Total Cell Count [8]: 106
